The results in this text go back to ChEMBL document CHEMBL1158484 (J Med Chem, 2009).

The source made the active and inactive calls. The calls are words filed in the database; no cut-off is given here.

The subject of data set [1] is Trypanosoma brucei rhodesiense. In words: Antitrypanosomal activity against bloodstream Trypanosoma brucei rhodesiense STIB900 infected in NMRI mouse assessed as parasite free mouse survival at 2 mg/kg, ip administered for 4 consecutive days from day 3 to 6 postinfection measured up to 60 days. The format is functional, organism-based. Further details: dose 2 mg/kg. In outline:
(§1)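 Female NMRI mice infected ip with 2×10^4 STIB900 bloodstream forms. Groups of four treated on days 3–6 postinfection. Compounds in DMSO diluted with water to a final 10% DMSO. Untreated infected controls. Tail blood checked for parasitemia to day 60. Surviving aparasitemic mice at day 60 scored cured; mean survival time in days from recorded deaths.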

The test system of data set [2] is Trypanosoma brucei rhodesiense. In words: Antitrypanosomal activity against bloodstream Trypanosoma brucei rhodesiense STIB900 infected in NMRI mouse assessed as survival rate at 2 mg/kg, ip administered 4 consecutive days from day 3 to 6 postinfection. The note with it: route intraperitoneal. The format is functional. In outline: as §1
Data set [3] has as its system Trypanosoma brucei rhodesiense. In words: Antitrypanosomal activity against bloodstream Trypanosoma brucei rhodesiense STIB900 infected in NMRI mouse assessed as survival rate at 1 mg/kg, ip administered 4 consecutive days from day 3 to 6 postinfection. The format is functional. The note with it: route intraperitoneal. In outline: as §1
Data set [4] is described as follows: Selectivity index, ratio of IC50 for rat L6 cells to IC50 for chloroquine-resistant Plasmodium falciparum K1. The format is toxicity, cell-based. Conditions: read-out: Ratio IC50. In outline: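 Ratio of L6 IC50 to P. falciparum K1 IC50. L6: 4000 cells, 70 h at 37 °C, Alamar blue fluorescence. Parasites: infected human erythrocytes (1.25% hematocrit, 0.3% parasitemia) in low-O2 gas for 48 h, then [3H]-hypoxanthine for 24 h, uptake counted. Sigmoidal IC50s, two independent runs in duplicate.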

The test system of data set [5] is Trypanosoma brucei rhodesiense. In words: Ratio compound IC50 to pentamidine IC50 for Trypanosoma brucei rhodesiense STIB900. The format is functional.
Data set [6] concerns Leishmania donovani. In words: Antileishmanial activity against axenic amastigotes of Leishmania donovani MHOM/SD/62/1S-CL2D after 72 hrs. The format is functional, organism-based. In outline: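 Axenic amastigotes (adapted from promastigotes), 6×10^4 per well, amastigote medium, 37 °C. 2-fold compound dilutions; 72 h at 37 °C, humidified 5% CO2. Growth read by tetrazolium CellTiter absorbance at 490 nm several hours after reagent addition. IC50 from four-parameter dose–response fit. DMSO ≤1%.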

Data set [7] concerns L6. In words: Cytotoxicity against rat L6 cells after 70 hrs by alamar blue assay. The format is cell-based. The note with it: L6, 70 h. A general note: Alamar Blue is a resazurin reagent that responds to reducing activity.
Data set [8] concerns Trypanosoma brucei rhodesiense. In words: Antitrypanosomal activity against bloodstream Trypanosoma brucei rhodesiense STIB900 after 70 hrs by alamar blue assay. The note with it: STIB900, 70 h. The format is functional, organism-based. An outline of the steps:
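Bloodstream forms, 2000 per well, in supplemented MEM with Earle's salts (0.2 mM 2-mercaptoethanol, 1 mM pyruvate, 0.5 mM hypoxanthine, 15% heat-inactivated horse serum). Serial dilutions, 70 h at 37 °C, 5% CO2. IC50 from sigmoidal curves; two independent runs in duplicate. DMSO ≤1%.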

A short description of data set [9]: Selectivity index, ratio of IC50 for rat L6 cells to IC50 for axenic amastigotes of Leishmania donovani MHOM/SD/62/1S-CL2D. Format: toxicity, cell-based. Conditions: read-out: Ratio IC50. In outline:
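Ratio of L6 IC50 to L. donovani IC50. L6: 4000 cells in RPMI 1640 with 10% FBS, 70 h at 37 °C, then Alamar blue 2–3 h, fluorescence 536/588 nm. Leishmania: 6×10^4 axenic amastigotes per well, 2-fold dilutions, 72 h at 37 °C in 5% CO2, tetrazolium CellTiter read at 490 nm. IC50 from a four-parameter dose–response fit.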

Data set [10] has as its system Leishmania donovani. In words: Ratio of compound IC50 to pentamidine IC50 for Leishmania donovani MHOM/SD/62/1S-CL2D. The format is functional.
In data set [11] the test system is Plasmodium falciparum. In words: Antiplasmodial activity after 48 hrs against chloroquine-resistant Plasmodium falciparum K1 infected human erythrocytes by [3H]hypoxanthine uptake. Format: functional, organism-based.
For data set [12], the system named is Trypanosoma brucei rhodesiense. In words: Antitrypanosomal activity against bloodstream Trypanosoma brucei rhodesiense STIB900 infected in NMRI mouse assessed as survival rate at 5 mg/kg, ip administered 4 consecutive days from day 3 to 6 postinfection. The note with it: route intraperitoneal. The format is functional. An outline of the steps:
as §1

A short description of data set [13]: Selectivity index, ratio of IC50 for rat L6 cells to IC50 for bloodstream Trypanosoma brucei rhodesiense STIB900. The format is toxicity, cell-based. Conditions: read-out: Ratio IC50.
Data set [14] deals with Trypanosoma brucei rhodesiense. In words: Antitrypanosomal activity against bloodstream Trypanosoma brucei rhodesiense STIB900 infected in NMRI mouse assessed as survival rate at 25 mg/kg, po administered 4 consecutive days from day 3 to 6 postinfection. Format: functional. An outline of the steps:
as §1

In data set [15] the test system is Trypanosoma brucei rhodesiense. In words: Antitrypanosomal activity against bloodstream Trypanosoma brucei rhodesiense STIB900 infected in NMRI mouse assessed as parasite free mouse survival at 25 mg/kg, po administered for 4 consecutive days from day 3 to 6 postinfection measured up to 60 days. The format is functional, organism-based. Details: dose 25 mg/kg. An outline of the steps:
(§2)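 Female NMRI mice infected ip with 2×10^4 STIB900 bloodstream forms; groups of four dosed on 4 consecutive days, days 3-6 postinfection. Compounds in DMSO diluted with water to 10% DMSO. Untreated infected controls. Tail-blood parasitemia followed to day 60; surviving aparasitemic mice at day 60 scored cured; mean survival time recorded.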

Data set [16] deals with Trypanosoma brucei rhodesiense. In words: Antitrypanosomal activity against bloodstream Trypanosoma brucei rhodesiense STIB900 infected in NMRI mouse assessed as parasite free mouse survival at 100 mg/kg, po administered for 4 consecutive days from day 3 to 6 postinfection measured up to 60 days. Format: functional, organism-based. Further details: dose 100 mg/kg.
Data set [17] has as its system Trypanosoma brucei rhodesiense. In words: Antitrypanosomal activity against bloodstream Trypanosoma brucei rhodesiense STIB900 infected in NMRI mouse assessed as survival rate at 100 mg/kg, po administered 4 consecutive days from day 3 to 6 postinfection. Format: functional. In outline:
as §1

Data set [18] deals with Trypanosoma brucei rhodesiense. In words: Antitrypanosomal activity against bloodstream Trypanosoma brucei rhodesiense STIB900 infected in NMRI mouse assessed as parasite free mouse survival at 5 mg/kg, ip administered for 4 consecutive days from day 3 to 6 postinfection measured up to 60 days. The format is functional, organism-based. Details: dose 5 mg/kg. In outline:
as §2

The test system of data set [19] is Trypanosoma brucei brucei. In words: Antitrypanosomal activity against second-stage Trypanosoma brucei brucei GVR35 infected in african sleeping sickness CNS mouse model. Format: functional, organism-based.

As for `Nc1nc(N)nc(Nc2ccc([As]3SCC(CO)S3)cc2)n1` (configuration not stated) [MELARSOPROL], in data set [1], the outcome was Active. Further, the Survival is over 60 days in data set [2] and over 51.5 days in [3].

For the molecule `N=C(N)c1ccc(OCCCCCOc2ccc(C(=N)N)nc2)cn1`, the selectivity ratio in data set [4] was found to be 544; in data set [9], 11; in data set [13] it was 4900. Besides, the “Ratio IC50” value worked out at 3 in data set [5] and 4 in [10]. Also, the IC50 (usually the concentration needed to halve the response being measured) in data set [6] is 0.47 µM; in data set [7], 4.9 µM; in data set [8], 0.001 µM; in data set [11], 0.009 µM. In data set [12], the Survival was over 36 days.

With `CO/N=C(/N)c1ccc(OCCCCCOc2ccc(/C(N)=N\OC)nc2)cn1`, the selectivity ratio in [4] is 11; in data set [9] it was under 1; in data set [13] it was under 1. For the same molecule, the 50% inhibitory concentration (IC50) in data set [6] is over 50 µM; in data set [7], 39.4 µM; in data set [8], 51.2 µM; in [11] it was 3.5 µM. Also, in [14], the Survival worked out at 19.5 days. Also, the result in data set [15] was inactive.

Turning to `N/C(=N\O)c1cc(OCCCCCOc2ccnc(/C(N)=N/O)c2)ccn1`, the selectivity ratio is under 76 in data set [4], 4 in [9] and 13 in data set [13]. Further, the half-inhibitory concentration (IC50) in data set [6] was 45 µM; in data set [7] it was 159 µM; in [8] it was 12 µM; in data set [11], over 2.1 µM. In data set [16], the outcome was inactive. The Survival in [17] worked out at 14.25 days.

As for `N=C(N)c1ccc(OCCCCCOc2ccc(C(=N)N)cn2)nc1`, the selectivity ratio in data set [4] worked out at 416; in data set [9], 4; in data set [13] it was 1960. For the same molecule, the IC50 was 39 µM in [6], 137 µM in [7], 0.07 µM in [8] and 0.329 µM in [11]. Also, in data set [18], the result was inactive. Moreover, the Survival in [12] was found to be 17.75 days.

For the molecule `N/C(=N\O)c1ccc(OCCCCCOc2ccc(/C(N)=N\O)cn2)nc1`, the selectivity ratio is 3 in data set [4], under 1 in data set [9] and under 1 in data set [13]. Also, the half-maximal inhibitory concentration (IC50) is over 100 µM in [6], 16.4 µM in data set [7], 27.4 µM in [8] and 6.5 µM in data set [11]. In data set [14], the Survival was found to be 8.75 days. Also, in data set [15], the outcome was inactive.

As for `CO/N=C(\N)c1cc(OCCCCCOc2ccnc(/C(N)=N/OC)c2)ccn1`, the selectivity ratio is under 69 in [4], 1 in data set [9] and 8 in data set [13]. Besides, the concentration for half-maximal inhibition (IC50) in data set [6] is over 100 µM; in [7], 138 µM; in data set [8], 18.2 µM; in data set [11] it was over 2 µM. The result in data set [16] was inactive. Also, the Survival in data set [17] stood at 11.75 days.

With `N/C(=N/O)c1ccc(OCCCCCOc2ccc(/C(N)=N\O)nc2)cn1`, the selectivity ratio was under 16 in data set [4], under 2 in [9] and 2 in [13]. Also, the 50% inhibitory concentration (IC50) in [6] was over 100 µM; in [7] it was 166 µM; in data set [8] it was 108 µM; in [11], over 10.7 µM. In addition, the outcome in data set [19] was inactive. Moreover, in data set [14], the Survival is over 60 days. For the same molecule, the outcome in data set [15] was Active.

For `N=C(N)c1cccc(OCCCCCOc2cccc(C(=N)N)n2)n1`, the selectivity ratio in [4] came to 4220; in data set [9] it was 28; in data set [13] it was 6000. Moreover, the IC50 in data set [6] is 4.1 µM; in data set [7], 114 µM; in [8], 0.019 µM; in data set [11] it was 0.027 µM. The result in data set [18] was inactive. Further, in [12], the Survival turned out to be 22.5 days.
